# HDAC3 inhib: blocks human histone deacetylase 3. O15379. recombinant HDAC3, fluorogenic peptide/trypsin coupled, fluorescence. inhibition, % at 8.3 µM. 320,000 tested, 0.15% active; in the data active means inhibition above about 26%, passing the limit was not always enough; inconclusive means no clear call, values can overlap the other calls
# Target sequence (O15379 whole entry, looked up): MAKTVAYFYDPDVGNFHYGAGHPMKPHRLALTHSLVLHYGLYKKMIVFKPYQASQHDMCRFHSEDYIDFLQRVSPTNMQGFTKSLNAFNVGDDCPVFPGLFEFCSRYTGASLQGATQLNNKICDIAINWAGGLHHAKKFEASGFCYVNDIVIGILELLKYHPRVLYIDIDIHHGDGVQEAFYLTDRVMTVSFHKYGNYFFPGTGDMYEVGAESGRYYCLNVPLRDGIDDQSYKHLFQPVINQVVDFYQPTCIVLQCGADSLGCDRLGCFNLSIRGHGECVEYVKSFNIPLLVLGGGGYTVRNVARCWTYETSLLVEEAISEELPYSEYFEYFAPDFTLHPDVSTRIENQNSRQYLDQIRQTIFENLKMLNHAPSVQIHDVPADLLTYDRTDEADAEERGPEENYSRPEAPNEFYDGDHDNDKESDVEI
# ALR H2O2 inh: blocks human ALR sulfhydryl oxidase activity. P55789. inhibition, % (concentration not given with the values). purified ALR, DTT oxidation, H2O2 HRP-luminol luminescence. 290,000 tested, 3.8% active;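 active means mean replicate inhibition above about 79%, with every replicate also reaching it, limit read from the data; inconclusive means only one of the two criteria met; inactive means mean below limit and not every replicate reaching it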
# Target sequence (P55789 whole entry, looked up): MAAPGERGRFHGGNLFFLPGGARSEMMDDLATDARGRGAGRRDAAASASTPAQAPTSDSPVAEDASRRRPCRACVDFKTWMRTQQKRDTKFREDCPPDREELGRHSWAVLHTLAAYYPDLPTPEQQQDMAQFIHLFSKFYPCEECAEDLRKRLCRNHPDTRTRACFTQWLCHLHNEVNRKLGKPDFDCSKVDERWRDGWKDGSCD
# M18AAP inhibitor: blocks P. falciparum M18 aspartyl aminopeptidase. recombinant PfM18AAP, H-Glu-NHMec fluorogenic cleavage. inhibition, % at 7.35 µM. 290,000 tested, 1.2% active. AID 1822;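 active means inhibition above the campaign mean inhibition over all tested compounds plus 3 SD, cut at about 28% in these data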;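 further: 0% = plate median of test compound wells and 100% = 2 mM ZnCl2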
# FAS TE block: FAS thioesterase (human) inhibition; 360,000 tested, 0.67% active; recombinant FAS-TE, OMFH fluorogenic substrate, fluorescence endpoint; P49327; inhibition, % at 15 µM; AID 602261;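 active means compounds whose normalised, plate-corrected inhibition of enzyme fluorescence in the single-dose primary screen is 50% or more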;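 further: 0% = DMSO with enzyme and 100% = substrate without enzyme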
# UCH37 inh: human UCH37 deubiquitinating enzyme inhibition; Q9Y5K5; purified proteasome/UCH37, Ub-AMC cleavage fluorescence; inhibition, % (concentration not given with the values); 330,000 tested, 0.33% active;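 active means mean inhibition over replicate wells above about 20%, limit read from the data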;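 further: 0% = compound-free wells with enzyme and 100% = wells lacking proteasome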
#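 System: Proteasome-associated human UCH37 deubiquitinase; Input: 0.15 nM proteasome in added enzyme buffer; Also added: Ub-AMC substrate from 1 µM stock; Incubation: 30 min compound-proteasome preincubation then 25 min substrate reaction, room temperature; Detection: fluorescence, ex 355 nm, em 460 nm; Read-out: % inhibition of Ub-AMC cleavage fluorescence; Benchmarks: no-proteasome and no-compound wells.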
# Rtt109 HAT inh: blocks Candida albicans Rtt109/Vps75 acetyltransferase activity; purified Rtt109/Vps75, ThioGlo CoA-SH fluorescence, 4 h; inhibition, % at 34.9 µM; 330,000 tested, 0.16% active;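 active means inhibition of at least 50% in every replicate; inconclusive means best replicate reaches 50% inhibition but some replicates fall short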
# UCH37 confirm: confirmation of human UCH37 deubiquitinating enzyme inhibitors. shares compounds with UCH37 inh. Proteasome-bound UCH37, Ub-AMC cleavage fluorescence. inhibition, % at 20 µM. 480 tested, 27% active;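 active means average inhibition over replicates above about 50%, so the earlier screening hit is confirmed, limit read from the data; inactive means the rest, counted as false positives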;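 further: based on cleavage rate fitted by regression over a 30 min kinetic read; 0% = proteasome plus Ub-AMC and 100% = Ub-AMC without proteasome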
# Active calls of the source: *; u = inconclusive; x = no result shown; ! = repeats disagree. A selection: hits, their analogues and other compounds. The true share with any hit is near 4.6%.
SMILES,HDAC3 inhib,ALR H2O2 inh,M18AAP inhibitor,FAS TE block,UCH37 inh,Rtt109 HAT inh,UCH37 confirm
CCOC(=O)c1ccc(N2C(=O)CC(Nc3ccc(CCO)cc3)C2=O)cc1 (stereo unspecified),-1,-13,4,-8,6,-6,x
Nc1ccc2c(c1)C(=O)c1ccccc1-2,-1,1,x,1,5,-4,x
O=C1c2ccc(Oc3ccc([N+](=O)[O-])cc3)cc2C(=O)N1c1ccncc1,-1,-13,-5,5,4,x,x
O=C(NN=C1CCCc2ccccc21)c1cccc([N+](=O)[O-])c1,x,x,x,x,4,x,x
Cc1oc2c(c1C(=O)O)C(=O)c1ccccc1C2=O,4,x,7,-7,49*,-3,46
CC(C)C1C(C#N)=C(N)SC(N)=C1C#N,4,22,19,-11,3,-1,x
O=C(NCC1CCCO1)c1cc2c([nH]c3ccccc32)c(-c2cccc(Cl)c2)n1 (stereo unspecified),4,2,7,32,-37,3,x
CCCOc1ccc(/C(O)=C2/C(=O)C(=O)N(CCN(C)C)C2c2ccc(O)c(OC)c2)cc1 (stereo unspecified),x,x,12,-9,22*,3,-6
Brc1ccc(-c2csc(-c3c[nH]c4ccccc34)n2)cc1,5,-4,3,34,-3,-7,x
O=C1c2ccccc2C(=O)c2[nH]c(=O)[nH]c21,3,x,3,0,41*,-13,48
CC(=O)NC1=C(NC2CCS(=O)(=O)C2)C(=O)c2ccccc2C1=O (stereo unspecified),7,-18,4,10,28*,-8,27
CCCCC(C)=NNC(=O)C(=O)NCCc1ccccc1,x,x,x,x,0,x,x
CCCCCCCCCCCCCCCC[n+]1ccc(C(N)=O)cc1,10,-5,9,-133,68*,0,71*
CC(=O)c1ccc(NC2=C(N3CCOCC3)C(=O)c3ccccc3C2=O)cc1,u,33,12,0,32*,-41,51*
COc1ccccc1CNc1ccc(C(=O)O)cc1,-3,-5,-6,-7,6,-1,x
CCN(CC)c1ccc(/C=C(/C#N)C(=O)NC(C)C)o1,15,99*,8,-28,29*,3,28
c1nc(NCC2CCCO2)c2[nH]cnc2n1 (stereo unspecified),3,-11,7,-6,3,-9,x
C=CCN1C=CC(=C/C=C(/C#N)C(=O)OCC)C=C1,u,84*,1,-66,32*,-4,41
CC(=O)Nc1ccc(SCC(=O)c2cc(C)n(C)c2C)cc1,2,99*,6,-5,43*,9,-3
Cc1ccc(NC2=CC(=O)C(=O)c3ccccc32)cc1,9,-35,-1,9,46*,5,55*
CCCCCCCCCCCCCCCC[n+]1cccc(C(=O)N(CC)CC)c1,6,-40,0,-58,58*!,74*!,66*
NC(=NOC(=O)c1ccccc1[N+](=O)[O-])c1cccnc1,x,x,x,x,4,x,x
CCCc1c(C(=O)NN=Cc2ccc(OCc3ccccc3)c(OC)c2)nnn1-c1nonc1N,x,x,x,x,-16,x,x
CCCCCc1ccc(OCCOCCn2c[n+](C)c3ccccc32)c(CCCCC)c1,x,x,-7,-33,33*,81*,57*
O=C1/C(=N\S(=O)(=O)c2cccs2)C([n+]2ccccc2)=C([O-])c2ccccc21,6,-24,11,-1,51*,6,40
SMILES,HDAC3 inhib,ALR H2O2 inh,M18AAP inhibitor,FAS TE block,UCH37 inh,Rtt109 HAT inh,UCH37 confirm
CC(=O)C(C(C)=O)C1(O)C(=O)c2ccccc2C1=O,-7,34,-1,-2,70*,-1,78*
CCOc1cc(C(c2c(C)[nH][nH]c2=O)c2c(C)[nH][nH]c2=O)ccc1O,7,95*,30*,13,58*,-3,40
CN(C)S(=O)(=O)c1ccc(C(=O)Nc2nnc(-c3cccs3)o2)cc1,2,6,-8,0,52*,1,3
O=C(NNc1cc(N2CCOCC2)nc(N2CCOCC2)n1)c1ccc([N+](=O)[O-])cc1,x,x,13,25,26*,-1,18
CC(Cn1nnc([N+](=O)[O-])n1)=NNC(=O)c1ccc(O)cc1,x,x,x,x,0,x,x
COc1cc(NC(=S)NC2CC(C)(C)NC(C)(C)C2)c(OC)cc1Cl,-4,0,1,-2,39*,2,6
CC1=NC(=O)C(N=Nc2ccccc2C)N1c1ccccc1 (stereo unspecified),x,x,6,x,x,x,x
O=C(O)c1ccc(NC2=C(N3CCOCC3)C(=O)c3ccccc3C2=O)cc1,-11,-60,-3,-6,34*,11,18
Cc1cc(C)n2nc(C(=O)N3CCCC(Nc4ccc(F)c(F)c4)C3)cc2n1 (stereo unspecified),7,4,5,-2,3,-3,x
Cc1cccc(C(=O)ON=C2CCS(=O)(=O)c3sccc32)c1,x,x,x,x,4,x,x
CN1C2CCC1/C(=C/c1cccn1C)C(=O)/C2=C\c1cccn1C,14,0,11,-150,29*,28,15
CCOC(=O)C1=C(COC(=O)c2ccc([N+](=O)[O-])s2)NC(=O)NC1C (stereo unspecified),-5,-12,x,0,83*,4,27
NCCCNC(=O)c1ccc(C=NO)nc1,x,x,x,x,3,x,x
Cc1cc(C)c(S(=O)(=O)/N=C2/C=C(SCC(=O)O)C(=O)c3ccccc32)cc1C,x,x,-13,6,x,12,x
Cn1cnc([N+](=O)[O-])c1S(=O)(=O)c1ccc(Cl)cc1,x,x,-49,33,49*,10,13
COC(=O)c1ccc(CSc2nnc(CNC(=O)c3ccc(OC)cc3)o2)o1,7,-1,11,-6,1,-3,x
Cc1ccc(C(C(=O)NC2CCCC2)N(Cc2ccc3c(c2)OCO3)C(=O)Cc2cccs2)cc1 (stereo unspecified),-9,0,1,35,36*,11,-13
COc1cc(/C=C/C(=O)OCC(=O)Nc2ccc3c(c2)OCO3)ccc1O,2,x,x,-3,-5,32,x
CCCCOC(=O)c1ccc(NC(=O)Nc2ccc(OC)c(OC)c2)cc1,8,-18,8,18,38*,1,-16
c1ccc(C[C@H]2CNCCN2CCCCC2CCCCC2)cc1,12,-1,x,-36,36*,21,4
CCCOc1ccc(C2=CC(=O)C[C@H](c3ccc(OC)cc3)C2)cc1,5,-5,x,25,36*,3,-2
CC(=NNC(=O)c1nnn(-c2nonc2N)c1-c1ccc2c(c1)OCO2)c1ccc(C)cc1,x,x,x,x,-10,x,x
Cc1ccc(C(=O)ONc2ccc(N=NC(=O)c3ccccc3O)cc2)cc1,0,14,-14,1,27*,1,31
O=C(CSc1nnc(SCc2ccccc2)s1)NN=Cc1c[nH]c2ccccc12,x,x,x,x,2,x,x
Cn1c(=O)c(-c2cccc(Cl)c2)c(O)c2ccccc21,-21,-1,x,-5,2,-7,x

# Bioassay records (PubChem)
